According to ChEMBL document CHEMBL1129527, “Synthesis, chromatographic resolution, and anti-human immunodeficiency virus activity of (+/-)-calanolide A and its enantiomers” (J Med Chem, 1996):

Tests used:
[1] = test system: Avian myeloblastosis virus; experiment: Inhibitory activity against Avian Myeloblastosis Virus Reverse Transcriptase (AMV RT); IA=inactive; format: functional
[2] = test system: Avian myeloblastosis virus; experiment: Percent inhibition against Avian Myeloblastosis Virus Reverse Transcriptase (AMV RT) at dose 200 ug/mL; format: functional
Nucleic Acid [3] = experiment: Inhibitory activity against DNA polymerase alpha; IA=inactive; format: nucleic-acid assay
How it was run: (§1)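 Polymerase α or β (0.5 unit) in Tris·HCl with 5 mM KCl, 10 mM MgCl2, 1.5 mM DTT, BSA, and 12% glycerol. Template was 41 µM activated calf thymus DNA, with 80 µM each dATP, dCTP, dGTP and ATP, plus [3H]TTP. Compound was added in DMSO, duplicate wells, 37 °C. Incorporation was counted by scintillation. IC50 came from 10-point half-log dose–response curves.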

Nucleic Acid [4] = experiment: Inhibitory activity against DNA polymerase beta; format: nucleic-acid assay; how it was run: as §1
[5] = molecular target: DNA-directed RNA polymerase subunit beta (Escherichia coli K-12, UniProt P0A8V2); experiment: Inhibitory activity against RNA polymerase; IA=inactive
How it was run: (§2)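 RNA polymerase (0.5 unit) in Tris·HCl with 150 mM KCl, 10 mM MgCl2, 0.1 mM DTT, and BSA. Template was 41 µM native calf thymus DNA, with 80 µM each ATP, CTP and GTP, plus [3H]UTP. Compounds in DMSO were prescreened at 200 µg/mL. […] Percent inhibition = (1 − test/DMSO control) × 100.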

[6] = molecular target: DNA-directed RNA polymerase subunit beta (Escherichia coli K-12) (UniProt P0A8V2); experiment: Percent inhibition against RNA polymerase at dose 200 ug/mL; how it was run: as §2
MT2 [7] = experiment: Anti-HIV activity against HIV-I A17 strain in MT2 cell line; format: functional, cell-based; conditions: Homo sapiens
How it was run: (§3)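 MT-2 cells in RPMI 1640 with 10% heat-inactivated FCS and 25 mM HEPES, infected at MOI ~0.03 TCID50/cell for 4 h at 37 °C, then washed. Seeded at 10^4 cells/mL. Compounds were diluted from DMSO to a top concentration of 100 µg/mL (≤0.25% DMSO), in triplicate with infected cells and duplicate with uninfected cells. MTT viability was read at day 7. EC50 protects against virus-induced killing; IC50 is cytotoxicity.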

MT2 [8] = experiment: (§4) Anti-HIV activity against HIV-I G910-6 strain in MT2 cell line; format: functional, cell-based; conditions: Homo sapiens; how it was run: as §3
MT2 [9] = experiment: Anti-HIV activity against HIV-I IIIB strain in MT2 cell line; format: functional, cell-based; conditions: Homo sapiens; how it was run: as §3
MT2 [10] = experiment: (§5) Anti-HIV activity against HIV-I H112-2 strain in MT2 cell line; format: functional, cell-based; conditions: Homo sapiens; how it was run: as §3
CCRF-CEM = experiment: Anti-HIV activity against HIV-I RFII strain in CEM cell line; format: functional, cell-based; conditions: Homo sapiens
How it was run: (§6)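 CEM-SS cells in RPMI 1640 with 10% heat-inactivated FCS, infected at ~0.12 TCID50/cell for 4 h at 37 °C, washed, and seeded at 10^4 cells/mL. Drug dilutions from DMSO went up to 100 µg/mL, in triplicate on infected wells and duplicate on uninfected wells. MTT viability was measured after 6 days.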

[11] = test system: Avian myeloblastosis virus; experiment: Inhibitory activity against Avian Myeloblastosis Virus Reverse Transcriptase (AMV RT); inactive; format: functional
MT2 [12] = experiment: as §5; format: functional; conditions: Homo sapiens; how it was run: as §3
MT2 [13] = experiment: as §4; format: functional; conditions: Homo sapiens; how it was run: as §3
[14] = Therapeutic index is the ratio between IC50/EC50 of HIV-I G910-6 strain in MT2 cell line; format: cell-based; conditions: human, MT2 cells infected with HIV-1 G910-6 strain; read-out: TI; how it was run: as §3
[15] = Therapeutic index is the ratio between IC50/EC50 of HIV-I IIIB strain in MT2 cell line; format: cell-based; conditions: human, MT2 cells infected with HIV-1 IIIB strain; read-out: TI; how it was run: as §3
[16] = Therapeutic index is the ratio between IC50/EC50 of HIV-I H112-2 strain in MT2 cell line; format: cell-based; conditions: human, MT2 cells infected with HIV-1 H112-2 strain; read-out: TI; how it was run: as §3
[17] = Therapeutic index is the ratio between IC50/EC50 of HIV-I RFII strain in CEM cell line; format: cell-based, CCRF-CEM; conditions: human, CEM cells infected with HIV-1 RFII strain; read-out: TI; how it was run: as §6
[18] = Therapeutic index is the ratio between IC50/EC50 of HIV-I A17 strain in MT2 cell line; format: cell-based; conditions: human, MT2 cells infected with HIV-1 A17 strain; read-out: TI; how it was run: as §3

DNA-directed RNA polymerase subunit beta (Escherichia coli K-12), sequence (P0A8V2 whole entry, looked up): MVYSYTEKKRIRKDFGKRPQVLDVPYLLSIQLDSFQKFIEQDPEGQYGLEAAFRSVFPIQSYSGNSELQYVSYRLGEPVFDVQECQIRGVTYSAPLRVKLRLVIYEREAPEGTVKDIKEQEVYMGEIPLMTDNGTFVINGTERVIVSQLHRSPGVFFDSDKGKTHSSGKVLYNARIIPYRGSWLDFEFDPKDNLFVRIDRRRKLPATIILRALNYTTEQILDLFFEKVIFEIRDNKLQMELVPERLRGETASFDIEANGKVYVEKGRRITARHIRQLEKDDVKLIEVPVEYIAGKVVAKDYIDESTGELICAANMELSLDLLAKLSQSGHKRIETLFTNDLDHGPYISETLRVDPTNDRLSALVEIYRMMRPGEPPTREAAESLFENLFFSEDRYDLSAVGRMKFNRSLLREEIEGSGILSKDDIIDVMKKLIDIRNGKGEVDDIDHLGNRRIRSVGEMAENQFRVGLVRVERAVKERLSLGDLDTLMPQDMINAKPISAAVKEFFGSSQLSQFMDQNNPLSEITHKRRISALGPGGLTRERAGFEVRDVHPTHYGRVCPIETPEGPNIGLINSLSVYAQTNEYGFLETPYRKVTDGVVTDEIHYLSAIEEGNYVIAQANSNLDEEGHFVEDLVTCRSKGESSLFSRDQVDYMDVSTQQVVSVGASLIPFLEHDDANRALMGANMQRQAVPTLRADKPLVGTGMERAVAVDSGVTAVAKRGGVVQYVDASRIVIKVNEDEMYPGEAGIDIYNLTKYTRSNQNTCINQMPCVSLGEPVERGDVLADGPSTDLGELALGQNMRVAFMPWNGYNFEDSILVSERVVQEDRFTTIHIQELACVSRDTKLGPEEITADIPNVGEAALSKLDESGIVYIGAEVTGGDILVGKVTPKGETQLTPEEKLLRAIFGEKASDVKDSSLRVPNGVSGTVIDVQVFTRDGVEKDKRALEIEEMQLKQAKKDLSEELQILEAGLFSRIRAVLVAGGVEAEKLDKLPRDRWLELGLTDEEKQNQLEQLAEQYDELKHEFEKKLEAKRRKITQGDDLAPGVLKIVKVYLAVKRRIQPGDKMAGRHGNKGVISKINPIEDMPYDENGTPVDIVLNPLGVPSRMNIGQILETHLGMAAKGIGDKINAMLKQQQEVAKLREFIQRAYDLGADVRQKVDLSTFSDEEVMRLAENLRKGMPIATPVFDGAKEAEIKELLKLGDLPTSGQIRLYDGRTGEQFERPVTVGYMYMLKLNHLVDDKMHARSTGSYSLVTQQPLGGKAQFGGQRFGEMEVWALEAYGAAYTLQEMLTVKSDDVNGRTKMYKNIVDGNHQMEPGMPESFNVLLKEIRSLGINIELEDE
DNA-directed RNA polymerase subunit beta, sequence (P0A8V2 whole entry): as the sequence (P0A8V2 whole entry, looked up) above

Compound | IC50 [1] | IC50 (Nucleic Acid [3]) | IC50 (Nucleic Acid [4]) | IC50 [5] | inhibition [6] | EC50 (MT2 [7]) | EC50 (MT2 [8]) | EC50 (MT2 [9]) | EC50 (MT2 [10]) | EC50 (CCRF-CEM) | IC50 [11] | inhibition at 200 µg/mL [2] | IC25 (MT2 [12]) | IC25 (MT2 [13]) | selectivity ratio [14] | selectivity ratio [15] | selectivity ratio [16] | selectivity ratio [17] | selectivity ratio [18]
CCCc1cc(=O)oc2c3c(c4c(c12)OC(C)(C)C=C4)O[C@H](C)[C@@H](C)[C@@H]3O [CALANOLIDE A] |  | Not Active | 205 µM | Not Active | 16% | 427 nM | 27 nM | 53 nM | 107 nM | 267 nM | Not Active | 20.6% |  |  |  |  |  |  | 
CCCc1cc(=O)oc2c3c(c4c(c12)OC(C)(C)C=C4)O[C@@H](C)[C@H](C)[C@@H]3O [COSTATOLIDE] | Not Active | Not Active | 214 µM | Not Active | 12.1% |  |  |  |  |  |  | 16.8% | 4.05 µM | 3.97 µM |  |  |  |  | 
Nc1ccn([C@H]2CC[C@@H](CO)O2)c(=O)n1 [ZALCITABINE] |  |  |  |  |  | 331 nM | 994 nM | 900 nM | 1560 nM | 189 nM |  |  |  |  | 213 | 93 | 166 | 250 | 408

More lines, main results first:

IC50 [1] | IC50 (Nucleic Acid [3]) | IC50 (Nucleic Acid [4]) | IC50 [5] | inhibition [6] | EC50 (MT2 [7]) | EC50 (MT2 [8]) | EC50 (MT2 [9]) | EC50 (MT2 [10]) | EC50 (CCRF-CEM) | IC50 [11] | Compound | inhibition at 200 µg/mL [2] | IC25 (MT2 [12]) | IC25 (MT2 [13]) | selectivity ratio [14] | selectivity ratio [15] | selectivity ratio [16] | selectivity ratio [17] | selectivity ratio [18]
Not Active | Not Active | 279 µM | Not Active | 27.8% | 297 nM | 108 nM | 108 nM | 135 nM | 486 nM |  | CCCc1cc(=O)oc2c3c(c4c(c12)OC(C)(C)C=C4)O[C@@H](C)C(C)[C@@H]3O (mixture of isomers) | 13.3% |  |  |  |  |  |  | 
 |  |  |  |  | 14 nM |  | 29 nM | 37 nM | 23 nM |  | Cc1cn([C@H]2C[C@H](N=[N+]=[N-])[C@@H](CO)O2)c(=O)[nH]c1=O [ZIDOVUDINE] |  |  |  |  | 1780 | 3240 | 13100 | 5960
